Experimental data pooled from the literature.
Protocols differ between the studies behind these lines.
Target: Mitogen-activated protein kinase kinase kinase 10 (MAP3K10, Homo sapiens, UniProt Q02779)

| SMILES | assay | setting | endpoint | value |
| --- | --- | --- | --- | --- |
| O=C1Nc2ccc(Cl)cc2C1=Cc1cc(Cl)c(O)c(Cl)c1 | cell-free assay | 0.5 µM | remaining signal | 86.8% |
| Cc1ccc(C(=O)Nc2ccc(CN3CCN(C)CC3)c(C(F)(F)F)c2)cc1C#Cc1cnc2cccnn12 | enzyme activity, inhibitor | 23.5 nM | remaining activity | 69% |
| C[C@@H]1CN(c2cc(-c3n[nH]c4ccc(OC5(C)CC5)cc34)ncn2)C[C@H](C)O1 | cell-free assay, competition with immobilised ligand | 0.1 µM | remaining binding | 100% |
| C[C@@H]1CCN(C(=O)CC#N)C[C@@H]1N(C)c1ncnc2[nH]ccc12 | cell-free assay, inhibitor | 0.5 µM | remaining signal | 105% |
| Cc1cc(NC(=O)c2cccc3cc(-c4cccc5[nH]nc(N)c45)ccc23)ccc1F | enzyme activity, inhibitor | 0.1 µM | activity vs control | 98% |
| CC/C(=N\NC(=O)NCc1cccc(O)c1)c1ccc(O)c(C)c1O | enzyme activity, inhibitor | 0.1 µM | inhibition | 6.2% |
| O=C1NC(=O)c2cc(Nc3ccc(F)cc3)c(Nc3ccc(F)cc3)cc21 | cell-free assay | 0.5 µM | remaining signal | 90.6% |
| CC(C)(C)c1nc2c(s1)c1nc(N)ncc1c1ccc(NS(=O)(=O)c3c(F)cccc3F)c(F)c12 | enzyme activity, inhibitor, radiometric | 1 µM | remaining activity | 102% |
| Oc1ccc(-c2nc(-c3ccncc3)c(-c3ccc(F)cc3)[nH]2)cc1 | cell-free assay | 0.5 µM | remaining signal | 32.8% |
| CC(C)(O)c1cncc(-c2nc3ccc(F)cc3n2C2CC2)c1 | cell-free assay, competition with immobilised ligand | 1 µM | remaining binding | 100% |
| Cc1ccc(C(=O)NCc2ccsc2)cc1C#Cc1cn(C(C)C)c2ncnc(N)c12 | enzyme activity, inhibitor | 1 µM | activity vs control | 5% |
| C[C@H](NC(=O)c1cnc2n1[C@](C)(Cc1ccc(C#N)cc1)C(=O)N2c1cc(Cl)c(F)c(Cl)c1)C(=O)NC1(c2ccccn2)CC1 | cell-free assay, competition with immobilised ligand | 1 µM | remaining binding | 100% |
| O=C(Nc1cnn(-c2csc(C(=O)NC3COC3)c2)c1)Nc1c(F)cccc1Cl | enzyme activity, inhibitor | 5 µM | remaining activity | 94.3% |
| c1ccc(CNc2nc(N3CCOc4ccccc43)nc3c2CCCC3)cc1 | target engagement in cells, inhibitor, chemoproteomics | 20 mM | inhibition | 14.1% |
| CCCOc1ccc([C@@H]2[C@@H](C(=O)O)[C@H](c3ccc4c(c3)OCO4)CN2CC(=O)Nc2c(CC)cccc2CC)cc1 | cell-free assay, competition with immobilised ligand | 1 µM | remaining binding | 100% |
| COc1cccc2c(NCc3ccccc3)nc(-n3c(N)nc4ccccc43)nc12 | target engagement in cells, inhibitor, chemoproteomics | 20 mM | inhibition | 17.4% |
| CNCc1ccccc1-c1csc([C@@H](C)Nc2nc(C)nc3cc(OC)c(OC)cc23)c1 | cell-free assay, competition with immobilised ligand | 1 µM | remaining binding | 96% |
